“Also recorded” adds a separate entry of the source.
What was measured:
[1] = cited from earlier work
TRPC4-C1 = TRPC4-C1 (Homo sapiens, UniProt P48995+Q9UBN4); details: read-out: TRPC4-C1 IC50; 10 nM EA was used as activator; cited from earlier work
TRPC5-SYFP2 = target: T1, TRPC5-SYFP2 (Homo sapiens, UniProt Q9UL62); assay: Competition photoaffinity labelling; assay type: binding; details: Pico145 10 μM pre-treatment; 300 nM Pico145-DAAlk 5
T1 sequence (Q9UL62 1-973): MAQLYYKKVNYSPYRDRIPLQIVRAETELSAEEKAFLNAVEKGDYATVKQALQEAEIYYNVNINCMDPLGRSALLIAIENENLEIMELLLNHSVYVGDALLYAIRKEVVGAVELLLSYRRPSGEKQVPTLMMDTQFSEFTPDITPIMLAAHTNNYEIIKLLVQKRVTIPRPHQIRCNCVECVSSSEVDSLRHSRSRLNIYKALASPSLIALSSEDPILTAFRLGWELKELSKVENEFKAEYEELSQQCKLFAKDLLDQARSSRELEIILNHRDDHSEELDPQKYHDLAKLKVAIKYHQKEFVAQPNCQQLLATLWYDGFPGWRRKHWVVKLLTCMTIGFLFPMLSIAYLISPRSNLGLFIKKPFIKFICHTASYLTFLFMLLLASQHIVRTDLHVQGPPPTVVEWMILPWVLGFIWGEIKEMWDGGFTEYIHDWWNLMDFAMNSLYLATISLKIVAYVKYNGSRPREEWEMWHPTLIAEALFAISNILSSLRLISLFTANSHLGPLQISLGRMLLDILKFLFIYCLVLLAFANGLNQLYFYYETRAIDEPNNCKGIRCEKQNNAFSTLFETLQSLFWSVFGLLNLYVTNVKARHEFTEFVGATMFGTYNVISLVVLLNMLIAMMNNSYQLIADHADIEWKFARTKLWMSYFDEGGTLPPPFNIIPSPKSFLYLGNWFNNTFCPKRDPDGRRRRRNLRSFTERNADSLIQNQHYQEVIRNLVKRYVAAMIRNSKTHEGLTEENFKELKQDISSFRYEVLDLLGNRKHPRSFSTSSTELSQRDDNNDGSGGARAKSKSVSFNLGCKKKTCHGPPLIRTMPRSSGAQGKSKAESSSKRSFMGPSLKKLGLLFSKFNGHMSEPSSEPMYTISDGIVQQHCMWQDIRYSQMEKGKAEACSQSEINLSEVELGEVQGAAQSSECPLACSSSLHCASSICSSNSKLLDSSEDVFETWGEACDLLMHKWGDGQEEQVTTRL
Outline: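 Tetracycline-induced (1 μg ml−1, 24 h) cells in SBS pre-treated 30 min at 37 °C with test compound or DMSO, then 30 min at 37 °C with 300 nM diazirine-alkyne probe plus competitor. Streptavidin-HRP/anti-GFP blots; biotin/GFP densitometry versus probe-only control; n = 3; one-way ANOVA, Dunnett.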

TRPC4:C4 [2] = target: T2, TRPC4:C4 (Homo sapiens, UniProt Q9UBN4); details: read-out: TRPC4:C4 IC50; 10 nM EA was used as activator; cited from earlier work
T2 sequence (Q9UBN4 1-893 isoform Q9UBN4-2): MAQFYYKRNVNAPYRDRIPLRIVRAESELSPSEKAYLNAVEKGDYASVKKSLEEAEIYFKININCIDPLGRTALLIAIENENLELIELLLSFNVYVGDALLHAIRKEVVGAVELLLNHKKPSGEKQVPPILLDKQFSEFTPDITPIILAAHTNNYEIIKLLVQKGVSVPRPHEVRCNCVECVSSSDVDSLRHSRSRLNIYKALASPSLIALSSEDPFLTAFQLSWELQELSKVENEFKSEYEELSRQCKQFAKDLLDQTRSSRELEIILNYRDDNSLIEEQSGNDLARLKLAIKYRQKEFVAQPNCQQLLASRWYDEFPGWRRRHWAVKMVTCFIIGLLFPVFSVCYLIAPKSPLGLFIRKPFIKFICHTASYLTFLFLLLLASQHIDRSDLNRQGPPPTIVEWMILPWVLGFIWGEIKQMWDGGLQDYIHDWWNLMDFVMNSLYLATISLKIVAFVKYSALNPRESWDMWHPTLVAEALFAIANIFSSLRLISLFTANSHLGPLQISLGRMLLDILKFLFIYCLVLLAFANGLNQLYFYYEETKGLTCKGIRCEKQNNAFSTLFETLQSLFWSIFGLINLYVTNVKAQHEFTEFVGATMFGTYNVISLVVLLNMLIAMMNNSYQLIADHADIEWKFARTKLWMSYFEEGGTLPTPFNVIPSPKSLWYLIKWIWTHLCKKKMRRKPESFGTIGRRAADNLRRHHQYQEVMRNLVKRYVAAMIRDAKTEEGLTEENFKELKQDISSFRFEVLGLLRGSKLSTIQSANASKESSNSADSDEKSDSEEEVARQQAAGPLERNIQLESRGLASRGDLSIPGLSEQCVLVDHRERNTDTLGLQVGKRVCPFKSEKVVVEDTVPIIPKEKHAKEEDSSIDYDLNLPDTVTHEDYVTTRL

TRPC4:C4 [3] = details: read-out: TRPC4:C4 IC50; cited from earlier work
TRPC5:C5 = details: read-out: TRPC5:C5 IC50; cited from earlier work

Chain of TRPC4-C1 (P48995 whole entry, one chain of several): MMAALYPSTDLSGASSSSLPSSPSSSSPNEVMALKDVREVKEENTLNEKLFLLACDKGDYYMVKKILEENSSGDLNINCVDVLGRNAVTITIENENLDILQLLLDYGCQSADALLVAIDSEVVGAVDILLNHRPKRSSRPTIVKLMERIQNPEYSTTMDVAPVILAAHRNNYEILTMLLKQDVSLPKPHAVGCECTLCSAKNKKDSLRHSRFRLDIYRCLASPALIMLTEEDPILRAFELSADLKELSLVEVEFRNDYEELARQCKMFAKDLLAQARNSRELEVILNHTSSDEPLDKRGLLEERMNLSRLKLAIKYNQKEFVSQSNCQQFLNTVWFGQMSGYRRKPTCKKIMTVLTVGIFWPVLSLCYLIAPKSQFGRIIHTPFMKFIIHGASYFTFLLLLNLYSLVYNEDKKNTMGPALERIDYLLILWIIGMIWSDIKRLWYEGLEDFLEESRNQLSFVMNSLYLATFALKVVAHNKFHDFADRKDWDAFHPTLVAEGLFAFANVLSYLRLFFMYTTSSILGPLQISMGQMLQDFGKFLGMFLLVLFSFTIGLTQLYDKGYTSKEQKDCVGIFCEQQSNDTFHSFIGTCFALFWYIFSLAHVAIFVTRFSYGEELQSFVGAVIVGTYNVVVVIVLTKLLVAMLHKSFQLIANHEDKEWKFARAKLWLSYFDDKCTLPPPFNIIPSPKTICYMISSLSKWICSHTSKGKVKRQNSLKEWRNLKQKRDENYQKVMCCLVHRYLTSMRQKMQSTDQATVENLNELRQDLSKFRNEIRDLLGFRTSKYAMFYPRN

Row | SMILES | Oral bioavailability [1] | IC50 (TRPC4-C1) [nM] | Effect on TRPC5 photoaffinity labelling with Pico145-DAAlk 5 (TRPC5-SYFP2) | IC50 (TRPC4:C4 [2]) [nM] | IC50 (TRPC4:C4 [3]) [nM] | IC50 (TRPC5:C5) [nM]
1 | Cn1c(=O)n(CCCO)c(=O)c2c1nc(Oc1cccc(OC(F)(F)F)c1)n2Cc1ccc(Cl)cc1 [Pico145 1] | orally bioavailable | 0.03 | inhibition of TRPC5 labelling; also recorded: inhibits photoaffinity labelling | 0.35 |  | 
2 | O=C1CN(c2cn[nH]c(=O)c2Cl)CCN1Cc1ccccc1C(F)(F)F [GFB-8438] |  |  |  |  | 290 | 180 to 280

— publication PMC10655067 (RSC Chemical Biology, 2020)
